Experimental data taken from ChEMBL document CHEMBL5096186, “Design, Synthesis, and Biological Evaluation of Novel Pyrimido[4,5-b]indole Derivatives Against Gram-Negative Multidrug-Resistant Pathogens” (J Med Chem, 2021).
Values after ≈ are worked out from the molar mass of the structure shown. Active and inactive are the calls of the source. The calls are words filed in the database; no cut-off is given here.

Assays:
[1] = biological target: T1, hERG (KCNH2) potassium channel (Homo sapiens, UniProt Q12809); test: Inhibition of hERG potassium channel assessed as maximum inhibition rate at 3 uM at -80 mV holding potential incubated for 120 seconds by whole cell-automated voltage clamp analysis assay relative to control; assay type: toxicity; settings: time 120 sec
T1 sequence (Q12809 whole entry): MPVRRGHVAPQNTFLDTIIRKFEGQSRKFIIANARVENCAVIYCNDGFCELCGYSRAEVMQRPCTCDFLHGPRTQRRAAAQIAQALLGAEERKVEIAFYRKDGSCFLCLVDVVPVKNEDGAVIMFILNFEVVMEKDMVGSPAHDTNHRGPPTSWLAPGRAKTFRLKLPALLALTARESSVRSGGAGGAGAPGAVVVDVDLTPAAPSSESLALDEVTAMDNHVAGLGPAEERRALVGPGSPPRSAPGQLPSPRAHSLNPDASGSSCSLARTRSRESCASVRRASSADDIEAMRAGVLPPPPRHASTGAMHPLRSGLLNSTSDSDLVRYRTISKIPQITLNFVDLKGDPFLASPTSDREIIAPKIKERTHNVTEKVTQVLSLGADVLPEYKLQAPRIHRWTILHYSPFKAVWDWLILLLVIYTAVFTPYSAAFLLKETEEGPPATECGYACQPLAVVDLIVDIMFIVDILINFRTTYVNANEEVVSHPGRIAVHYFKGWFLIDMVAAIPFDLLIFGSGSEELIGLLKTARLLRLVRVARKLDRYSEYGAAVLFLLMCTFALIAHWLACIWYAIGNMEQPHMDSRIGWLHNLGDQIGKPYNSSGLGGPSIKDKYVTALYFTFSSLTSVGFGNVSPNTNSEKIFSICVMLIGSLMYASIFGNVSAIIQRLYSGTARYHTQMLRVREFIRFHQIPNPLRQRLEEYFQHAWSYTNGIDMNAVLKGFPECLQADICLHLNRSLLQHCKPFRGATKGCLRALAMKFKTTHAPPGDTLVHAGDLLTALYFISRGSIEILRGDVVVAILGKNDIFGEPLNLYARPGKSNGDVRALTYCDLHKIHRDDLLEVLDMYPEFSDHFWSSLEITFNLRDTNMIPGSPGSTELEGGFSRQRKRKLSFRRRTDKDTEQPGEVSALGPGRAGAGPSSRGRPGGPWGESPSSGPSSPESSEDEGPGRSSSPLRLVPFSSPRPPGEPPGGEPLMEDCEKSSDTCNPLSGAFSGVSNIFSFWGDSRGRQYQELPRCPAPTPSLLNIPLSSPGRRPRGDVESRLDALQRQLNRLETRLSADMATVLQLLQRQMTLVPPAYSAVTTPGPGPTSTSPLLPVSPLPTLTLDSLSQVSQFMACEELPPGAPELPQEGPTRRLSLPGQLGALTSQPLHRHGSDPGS
How it was run: (§1)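 Automated whole-cell patch clamp, holding potential −80 mV. Voltage protocol applied every 20 s. Baseline set with external solution containing 0.1% DMSO and stabilised 3 min. Compound applied until steady state, at least 3 min, then washout. Maximum tested concentration 40 μM, or 3 μM for cisapride as positive control.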

[2] = biological target: T1, hERG (KCNH2) potassium channel; test: Inhibition of hERG potassium channel assessed as maximum inhibition rate at 40 uM at -80 mV holding potential incubated for 120 seconds by whole cell-automated voltage clamp analysis assay relative to control; assay type: toxicity; settings: time 120 sec; how it was run: as §1
[3] = biological target: Voltage-gated inwardly rectifying potassium channel KCNH2 (Homo sapiens, UniProt Q12809); test: Inhibition of hERG potassium channel assessed as […] at -80 mV holding potential incubated for 120 seconds by whole cell-automated voltage clamp analysis assay; assay type: toxicity; how it was run: as §1
Chain of Voltage-gated inwardly rectifying potassium channel KCNH2 (Q12809 whole entry): as above

Escherichia coli [4] = test: Antibacterial activity against ESBL-producing multidrug resistant Escherichia coli assessed as reduction in bacterial growth incubated for 18 to 20 hrs by CLSI based microdilution method; assay type: functional; settings: time 18-20 hrs
How it was run: (§2)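 Broth microdilution per CLSI. Compounds dissolved in DMSO (levofloxacin and meropenem in water) as 64 μg/mL stock, then serial twofold dilutions in broth giving 64 to 0.008 μg/mL. […] Clinical isolates tested as several strains per group; racemic GP-1 served as positive control; values given as MIC ranges.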

Escherichia coli [5] = test: Antibacterial activity against multidrug resistant wild type Escherichia coli ATCC BAA-2340 assessed as reduction in bacterial growth incubated for 18 to 20 hrs by CLSI based microdilution method; assay type: functional; settings: time 18-20 hrs; how it was run: as §2
Escherichia coli [6] = test: Antibacterial activity against multidrug resistant wild type Escherichia coli NCTC 13353 assessed as reduction in bacterial growth incubated for 18 to 20 hrs by CLSI based microdilution method; assay type: functional; settings: time 18-20 hrs; how it was run: as §2
Klebsiella pneumoniae [7] = test: Antibacterial activity against KPC2-producing multidrug resistant Klebsiella pneumoniae assessed as reduction in bacterial growth incubated for 18 to 20 hrs by CLSI based microdilution method; assay type: functional; settings: time 18-20 hrs; how it was run: as §2
Klebsiella pneumoniae [8] = test: Antibacterial activity agains wild type Klebsiella pneumoniae ATCC BAA-1705 assessed as reduction in bacterial growth incubated for 18 to 20 hrs by CLSI based microdilution method; assay type: functional; settings: time 18-20 hrs
How it was run: (§3)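 CLSI broth microdilution. Compounds in DMSO (levofloxacin and meropenem in water), serial twofold dilutions in broth, 64 to 0.008 μg/mL. […] Results reported as MIC ranges across strains.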

Klebsiella pneumoniae [9] = test: Antibacterial activity agains wild type Klebsiella pneumoniae ATCC BAA-2470 assessed as reduction in bacterial growth incubated for 18 to 20 hrs by CLSI based microdilution method; assay type: functional; settings: time 18-20 hrs; how it was run: as §2
Acinetobacter baumannii [10] = test: Antibacterial activity agains OXA23-producing multidrug resistant Acinetobacter baumannii assessed as reduction in bacterial growth incubated for 18 to 20 hrs by CLSI based microdilution method; assay type: functional; settings: time 18-20 hrs; how it was run: as §2
Acinetobacter baumannii [11] = test: Antibacterial activity against wild type Acinetobacter baumannii NCTC 13304 assessed as reduction in bacterial growth incubated for 18 to 20 hrs by CLSI based microdilution method; assay type: functional; settings: time 18-20 hrs; how it was run: as §2
Pseudomonas aeruginosa [12] = test: Antibacterial activity against IMP4-producing multidrug resistant Pseudomonas aeruginosa assessed as reduction in bacterial growth incubated for 18 to 20 hrs by CLSI based microdilution method; assay type: functional; settings: time 18-20 hrs; how it was run: as §2
Pseudomonas aeruginosa [13] = test: Antibacterial activity against wild type Pseudomonas aeruginosa ATCC 27853 assessed as reduction in bacterial growth incubated for 18 to 20 hrs by CLSI based microdilution method; assay type: functional; settings: time 18-20 hrs; how it was run: as §3
[14] = Metabolic stability in rat liver microsome assessed as elimination half life at 0.1 uM in presence of NADPH incubated upto 60 mins by LC-MS/MS analysis; assay type: ADME; settings: liver microsomes, read-out: beta t1/2
How it was run: (§4)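 Compound at 0.1 μM final, in 0.01% DMSO with 0.005% BSA. Incubated with rat or human liver microsomes at 0.33 mg/mL in 0.1 M Tris-HCl, pH 7.4, with 5 mM MgCl₂ and 1 mM NADPH, at 37 °C. Samples at 0, 7, 17, 30 and 60 min quenched with cold methanol and analysed by LC-MS/MS. Half-life, Cl_int and MF% derived as previously described.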

[15] = Metabolic stability in human liver microsome assessed as elimination half life at 0.1 uM in presence of NADPH incubated upto 60 mins by LC-MS/MS analysis; assay type: ADME; settings: liver microsomes, read-out: beta t1/2; how it was run: as §4
[16] = Metabolic stability in rat liver microsome assessed as intrinsic clearance at 0.1 uM in presence of NADPH incubated upto 60 mins by LC-MS/MS analysis; assay type: ADME; settings: microsomes, 1 h; how it was run: as §4
[17] = Metabolic stability in human liver microsome assessed as intrinsic clearance at 0.1 uM in presence of NADPH incubated upto 60 mins by LC-MS/MS analysis; assay type: ADME; settings: microsomes, 1 h; how it was run: as §4
[18] = Metabolic stability in rat liver microsome assessed as metabolic bioavailability at 0.1 uM in presence of NADPH incubated upto 60 mins by LC-MS/MS analysis; assay type: ADME; settings: liver microsomes; how it was run: as §4
[19] = Metabolic stability in human liver microsome assessed as metabolic bioavailability at 0.1 uM in presence of NADPH incubated upto 60 mins by LC-MS/MS analysis; assay type: ADME; settings: liver microsomes; how it was run: as §4
[20] = AUC (0 to infinity) in Sprague-Dawley rat at 5 mg/kg, iv measured upto 24 hrs by LC-MS/MS analysis; assay type: ADME, organism-based; design: time < 24 hrs, dose 5 mg/kg, route iv; settings: in vivo
How it was run: (§5)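 Male Sprague-Dawley rats, n = 3 per group, single intravenous dose. For 4 mg/kg: 180–280 g rats, vehicle 5% DMSO + 5% EtOH + 40% PEG300 + 50% saline, blood from the retrobulbar vein at 0.05–24 h. For 5 and 20 mg/kg: 180–300 g rats, vehicle 5% DMSO + 5% solutol + 90% saline, sampled at 0.083–24 h. Plasma quantified by LC/MS/MS. Parameters from mean plasma concentration by noncompartmental analysis; values are mean ± standard deviation.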

[21] = AUC (0 to infinity) in Sprague-Dawley rat at 20 mg/kg, iv measured upto 24 hrs by LC-MS/MS analysis; assay type: ADME, organism-based; design: dose 20 mg/kg, time < 24 hrs, route iv; settings: in vivo; how it was run: as §5
[22] = Elimination half life in Sprague-Dawley rat at 5 mg/kg, iv measured upto 24 hrs by LC-MS/MS analysis; assay type: ADME, organism-based; settings: in vivo, read-out: beta t1/2 (converted); how it was run: as §5
[23] = Elimination half life in Sprague-Dawley rat at 20 mg/kg, iv measured upto 24 hrs by LC-MS/MS analysis; assay type: ADME, organism-based; settings: in vivo, read-out: beta t1/2 (converted); how it was run: as §5
[24] = MRT in Sprague-Dawley rat at 5 mg/kg, iv measured upto 24 hrs by LC-MS/MS analysis; assay type: ADME, organism-based; settings: in vivo; how it was run: as §5
[25] = MRT in Sprague-Dawley rat at 20 mg/kg, iv measured upto 24 hrs by LC-MS/MS analysis; assay type: ADME, organism-based; settings: in vivo; how it was run: as §5
[26] = Clearance in Sprague-Dawley rat at 5 mg/kg, iv measured upto 24 hrs by LC-MS/MS analysis; assay type: ADME, organism-based; settings: in vivo; how it was run: as §5
[27] = Clearance in Sprague-Dawley rat at 20 mg/kg, iv measured upto 24 hrs by LC-MS/MS analysis; assay type: ADME, organism-based; settings: in vivo; how it was run: as §5
[28] = Volume of distribution at the steady state in Sprague-Dawley rat at 5 mg/kg, iv measured upto 24 hrs by LC-MS/MS analysis; assay type: ADME, organism-based; settings: in vivo, read-out: Vdss; how it was run: as §5
[29] = Volume of distribution at the steady state in Sprague-Dawley rat at 20 mg/kg, iv measured upto 24 hrs by LC-MS/MS analysis; assay type: ADME, organism-based; settings: in vivo, read-out: Vdss; how it was run: as §5
[30] = Cytotoxicity against human L02 cells assessed as cell viability measured for 48 hrs by CCK-8 assay; assay type: toxicity, cell-based
How it was run: (§6)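 Cells seeded at 1 × 10⁴ per well and grown for 48 h. Then exposed to test articles at 1–200 μM for another 48 h (n = 6). Viability by CCK-8 added for 2 h, absorbance read at 450 nm. CC50 calculated and reported as the mean.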

[31] = Cytotoxicity against human HEK293 cells assessed as cell viability measured for 48 hrs by CCK-8 assay; assay type: toxicity, cell-based; how it was run: as §6
Acinetobacter baumannii [32] = test: Antibacterial activity against OXA23-producing multidrug resistant Acinetobacter baumannii infected in iv dosed kunming mouse measured after 24 hrs; assay type: functional, organism-based; settings: dose 10-30 mg/kg, DDE = dose-dependent effect
How it was run: (§7)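 Neutropenic thigh model in Kunming mice (18−22 g, half male/half female; 8 per dosed group, 13 vehicle). Cyclophosphamide given ip 4 days (150 mg/kg) and 1 day (100 mg/kg) before infection. Right posterior thigh injected im with 0.1 mL of 10⁷ cfu/mL OXA-23 MDR A. baumannii clinical isolate. Iv tail dosing at 10, 20, 30 mg/kg 2 h post-infection; levofloxacin 30 mg/kg iv; saline vehicle. Thighs homogenised in saline for cfu after 24 h.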

Acinetobacter baumannii [33] = test: Bactericidal activity against OXA23-producing multidrug resistant Acinetobacter baumannii infected in dosed kunming mouse at 30 mg/kg, iv measured after 24 hrs; assay type: functional, organism-based; how it was run: as §7

Work on `COc1cc(N)c(Cl)cc1C(=O)NC1CCN(CCCOc2ccc(F)cc2)CC1OC` (stereo not drawn) [CISAPRIDE MONOHYDRATE] yielded an inhibition at 2 min, 3 µM [1] of 97.7%.

For `CNc1cc(F)cc2c1[nH]c1nc(Oc3cnc(C)nc3)nc(N3CC(=C(C)[C@@H](C)N)C3)c12`, the inhibition at 2 min, 40 µM [2] was 18.3%, the IC50 [3] was greater than 40 µM and the MIC (Escherichia coli [4]) was 0.5 µg/mL (≈ 1.11 µM). For the same compound, the MIC (Escherichia coli [5]) was 0.5 µg/mL (≈ 1.11 µM), the MIC (Escherichia coli [6]) was 0.125 µg/mL (≈ 0.279 µM) and the MIC (Klebsiella pneumoniae [7]) was 2 µg/mL (≈ 4.46 µM). It also gave an MIC (Klebsiella pneumoniae [8]) of 4 µg/mL (≈ 8.92 µM), an MIC (Klebsiella pneumoniae [9]) of 2 µg/mL (≈ 4.46 µM) and an MIC (Acinetobacter baumannii [10]) of 0.25 µg/mL (≈ 0.557 µM). The MIC (Acinetobacter baumannii [11]) was 0.25 µg/mL (≈ 0.557 µM), the MIC (Pseudomonas aeruginosa [12]) was 4 µg/mL (≈ 8.92 µM) and the MIC (Pseudomonas aeruginosa [13]) was 2 µg/mL (≈ 4.46 µM). For the same compound, the half-life at 0.1 µM [14] was 8.3 min, the half-life at 0.1 µM [15] was 1.23 h and the CLH [16] was 252 mL/min/g. The CLH [17] was 28.4 mL/min/g, the Fh at 1 h, 0.1 µM [18] was 15% and the Fh at 1 h, 0.1 µM [19] was 40.8%. The AUC(0-inf) [20] was 1100 ng·h/mL, the AUC(0-inf) [21] was 5790 ng·h/mL and the half-life [22] was 8.5 h. It also gave a half-life [23] of 5.9 h, an MRT [24] of 7.8 h and an MRT [25] of 3.1 h. It also gave a clearance [26] of 76.6 mL/min/kg, a clearance [27] of 57.7 mL/min/kg and a Vd [28] of 35.7 L/kg. For the same compound, the Vd [29] was 10.8 L/kg, the CC50 at 48 h [30] was 16 µM and the CC50 at 48 h [31] was 19 µM. For the same compound, the Activity (Acinetobacter baumannii [32]) was “Dde” and the Activity (Acinetobacter baumannii [33]) was “Active”.
